Measured values as given in ChEMBL document CHEMBL5303300, “EUbOPEN Chemogenomics Library - Multiplex” (2023).
Values joined by “and” are separate entries in the source; they are usually repeats but may differ in a detail not shown here. Equal values may be shown once.

Columns and labels:
U2OS = experiment: Multiplex assay against U2OS; type: toxicity, cell-based; details: human, number of replicates 2
In short: (§1)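 Tubulin, mitochondrial-mass and membrane-permeability phenotypes are per cents of healthy-nucleus cells. Cells were gated by CellPathfinder machine learning into Hoechst high-intensity objects or normal cells, normal cells into healthy, pyknosed or fragmented nuclei, and pyknosed cells into mitotic or apoptotic. Before that, live cells stained at seeding with Hoechst33342, BioTracker Green Microtubule Cytoskeleton Dye, MitoTracker Red and Annexin V Alexa Fluor 680 were imaged on a CQ1 microscope at 37°C and 5% CO2 after compound addition.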

Fibroblast = experiment: Multiplex assay against human fibroblast; type: toxicity, cell-based; details: number of replicates 2; in short: as §1
[1] = 24 h, 1 µM, compound concentration 1 uM
[2] = 24 h, 10 µM, compound concentration 10 uM
[3] = 48 h, 1 µM, compound concentration 1 uM
[4] = 48 h, 10 µM, compound concentration 10 uM
[5] = 12 h, 1 µM, compound concentration 1 uM
[6] = 12 h, 10 µM, compound concentration 10 uM

For `Cc1cc(-c2cnc(N)c3c(-c4ccc5scnc5c4)csc23)n(C)n1`, the “Population Tubulin-Different-Phenotype (%)” value (U2OS; [1]) was 85% and 83%, the “Population Apoptotic (%)” value (U2OS; [2]) was 76% and 84% and the “Population Healthy Nuclei (%)” value (U2OS; [2]) was 56% and 80%. The “Population Hoechst High Intensity Objects (%)” value (U2OS; [2]) was 1% and 0%, the “Population Membrane Permeable-Phenotype (%)” value (U2OS; [2]) was 8% and 7% and the “Population Mitochondria Different-Phenotype (%)” value (U2OS; [2]) was 29% and 19%. For the same compound, the “Population Mitotic Cells (%)” value (U2OS; [2]) was 23% and 15%, the “Population Normal (%)” value (U2OS; [2]) was 98% and 99% and the “Population Pyknosed Nuclei (%)” value (U2OS; [2]) was 25% and 15%. The “Population Tubulin-Different-Phenotype (%)” value (U2OS; [2]) was 42% and 36%, the “Population Apoptotic (%)” value (U2OS; [3]) was 50% and 60% and the “Population Fragmented Nuclei (%)” value (U2OS; [3]) was 1% and 5%. The “Population Healthy Nuclei (%)” value (U2OS; [3]) was 90% and 86%, the “Population Hoechst High Intensity Objects (%)” value (U2OS; [3]) was 0% and the “Population Membrane Permeable-Phenotype (%)” value (U2OS; [3]) was 1%. The “Population Mitochondria Different-Phenotype (%)” value (U2OS; [3]) was 1%, the “Population Mitotic Cells (%)” value (U2OS; [3]) was 50% and 39% and the “Population Normal (%)” value (U2OS; [3]) was 100%. For the same compound, the “Population Pyknosed Nuclei (%)” value (U2OS; [3]) was 7%, the “Population Tubulin-Different-Phenotype (%)” value (U2OS; [3]) was 81% and 83% and the “Population Apoptotic (%)” value (U2OS; [4]) was 73% and 82%. The “Population Fragmented Nuclei (%)” value (U2OS; [4]) was 12% and 5%, the “Population Healthy Nuclei (%)” value (U2OS; [4]) was 52% and 78% and the “Population Hoechst High Intensity Objects (%)” value (U2OS; [4]) was 2% and 0%. For the same compound, the “Population Membrane Permeable-Phenotype (%)” value (U2OS; [4]) was 7%, the “Population Mitochondria Different-Phenotype (%)” value (U2OS; [4]) was 19% and 13% and the “Population Mitotic Cells (%)” value (U2OS; [4]) was 26% and 17%. For the same compound, the “Population Normal (%)” value (U2OS; [4]) was 97% and 99%, the “Population Pyknosed Nuclei (%)” value (U2OS; [4]) was 35% and 15% and the “Population Tubulin-Different-Phenotype (%)” value (U2OS; [4]) was 41% and 33%. For the same compound, the “Population Apoptotic (%)” value (Fibroblast; [5]) was 48% and 40%, the “Population Fragmented Nuclei (%)” value (Fibroblast; [5]) was 9% and 10% and the “Population Healthy Nuclei (%)” value (Fibroblast; [5]) was 77% and 62%. For the same compound, the “Population Hoechst High Intensity Objects (%)” value (Fibroblast; [5]) was 0%, the “Population Membrane Permeable-Phenotype (%)” value (Fibroblast; [5]) was 4% and 10% and the “Population Mitochondria Different-Phenotype (%)” value (Fibroblast; [5]) was 0% and 2%. For the same compound, the “Population Mitotic Cells (%)” value (Fibroblast; [5]) was 51% and 60%, the “Population Normal (%)” value (Fibroblast; [5]) was 100% and the “Population Pyknosed Nuclei (%)” value (Fibroblast; [5]) was 12% and 26%. For the same compound, the “Population Tubulin-Different-Phenotype (%)” value (Fibroblast; [5]) was 14% and 15%, the “Total Cell Count” value (Fibroblast; [5]) was 224 and 187 and the “Population Apoptotic (%)” value (Fibroblast; [6]) was 66% and 51%. For the same compound, the “Population Fragmented Nuclei (%)” value (Fibroblast; [6]) was 23%, the “Population Healthy Nuclei (%)” value (Fibroblast; [6]) was 61% and 62% and the “Population Hoechst High Intensity Objects (%)” value (Fibroblast; [6]) was 0%. For the same compound, the “Population Membrane Permeable-Phenotype (%)” value (Fibroblast; [6]) was 12% and 20%, the “Population Mitochondria Different-Phenotype (%)” value (Fibroblast; [6]) was 2% and 0% and the “Population Mitotic Cells (%)” value (Fibroblast; [6]) was 33% and 48%. The “Population Normal (%)” value (Fibroblast; [6]) was 99% and 100%, the “Population Pyknosed Nuclei (%)” value (Fibroblast; [6]) was 15% and 14% and the “Population Tubulin-Different-Phenotype (%)” value (Fibroblast; [6]) was 76% and 56%. For the same compound, the “Total Cell Count” value (Fibroblast; [6]) was 240 and 224, the “Population Apoptotic (%)” value (Fibroblast; [1]) was 50% and 60% and the “Population Fragmented Nuclei (%)” value (Fibroblast; [1]) was 13% and 10%. The “Population Healthy Nuclei (%)” value (Fibroblast; [1]) was 75% and 64%, the “Population Hoechst High Intensity Objects (%)” value (Fibroblast; [1]) was 0% and the “Population Membrane Permeable-Phenotype (%)” value (Fibroblast; [1]) was 1% and 6%. For the same compound, the “Population Mitochondria Different-Phenotype (%)” value (Fibroblast; [1]) was 0% and 3%, the “Population Mitotic Cells (%)” value (Fibroblast; [1]) was 50% and 39% and the “Population Normal (%)” value (Fibroblast; [1]) was 100%. For the same compound, the “Population Pyknosed Nuclei (%)” value (Fibroblast; [1]) was 11% and 25%, the “Population Tubulin-Different-Phenotype (%)” value (Fibroblast; [1]) was 10% and 13% and the “Total Cell Count” value (Fibroblast; [1]) was 253 and 187. For the same compound, the “Population Apoptotic (%)” value (Fibroblast; [2]) was 68% and 59%, the “Population Fragmented Nuclei (%)” value (Fibroblast; [2]) was 27% and the “Population Healthy Nuclei (%)” value (Fibroblast; [2]) was 62% and 60%. The “Population Hoechst High Intensity Objects (%)” value (Fibroblast; [2]) was 0%, the “Population Membrane Permeable-Phenotype (%)” value (Fibroblast; [2]) was 10% and 15% and the “Population Mitochondria Different-Phenotype (%)” value (Fibroblast; [2]) was 1%. For the same compound, the “Population Mitotic Cells (%)” value (Fibroblast; [2]) was 32% and 40%, the “Population Normal (%)” value (Fibroblast; [2]) was 100% and the “Population Pyknosed Nuclei (%)” value (Fibroblast; [2]) was 9% and 12%. The “Population Tubulin-Different-Phenotype (%)” value (Fibroblast; [2]) was 74% and 46%, the “Total Cell Count” value (Fibroblast; [2]) was 254 and 259 and the “Population Apoptotic (%)” value (Fibroblast; [3]) was 71% and 61%. For the same compound, the “Population Fragmented Nuclei (%)” value (Fibroblast; [3]) was 10% and 14%, the “Population Healthy Nuclei (%)” value (Fibroblast; [3]) was 83% and 67% and the “Population Hoechst High Intensity Objects (%)” value (Fibroblast; [3]) was 0%. The “Population Membrane Permeable-Phenotype (%)” value (Fibroblast; [3]) was 4% and 9%, the “Population Mitochondria Different-Phenotype (%)” value (Fibroblast; [3]) was 1% and 3% and the “Population Mitotic Cells (%)” value (Fibroblast; [3]) was 28% and 38%. For the same compound, the “Population Normal (%)” value (Fibroblast; [3]) was 100%, the “Population Pyknosed Nuclei (%)” value (Fibroblast; [3]) was 6% and 17% and the “Population Tubulin-Different-Phenotype (%)” value (Fibroblast; [3]) was 8% and 13%. For the same compound, the “Total Cell Count” value (Fibroblast; [3]) was 221 and 189, the “Population Apoptotic (%)” value (Fibroblast; [4]) was 66% and 72% and the “Population Fragmented Nuclei (%)” value (Fibroblast; [4]) was 31% and 29%. The “Population Healthy Nuclei (%)” value (Fibroblast; [4]) was 59% and 61%, the “Population Hoechst High Intensity Objects (%)” value (Fibroblast; [4]) was 0% and the “Population Membrane Permeable-Phenotype (%)” value (Fibroblast; [4]) was 6% and 9%. The “Population Mitochondria Different-Phenotype (%)” value (Fibroblast; [4]) was 1%, the “Population Mitotic Cells (%)” value (Fibroblast; [4]) was 33% and 27% and the “Population Normal (%)” value (Fibroblast; [4]) was 100%. For the same compound, the “Population Pyknosed Nuclei (%)” value (Fibroblast; [4]) was 9% and 8%, the “Population Tubulin-Different-Phenotype (%)” value (Fibroblast; [4]) was 71% and 54% and the “Total Cell Count” value (Fibroblast; [4]) was 257 and 251.
